Assay results published in ChEMBL document CHEMBL3822380, “Simple avarone mimetics as selective agents against multidrug resistant cancer cells” (Eur J Med Chem, 2016).
≈ marks a conversion by molar mass, not a printed value. Calls of active or inactive are those of the source.

Tests used:
Aspergillus brasiliensis = assay: Antifungal activity against Aspergillus brasiliensis ATCC 16404 by broth microdilution method; type: functional
Outline: (§1)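 Broth microdilution per NCCLS. Compounds dissolved in DMSO as 10 mg/mL stock, diluted in Mueller Hinton broth (bacteria) or Sabouraud dextrose broth (fungi). Amikacin served as the positive control for bacteria and nystatin for fungi.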

NCI-H460 [1] = assay: Induction of mitochondrial membrane potential depolarization in human NCI-H460 cells at 25 uM after 15 mins by JC1-staining-based flow cytometric analysis; type: functional, cell-based
Outline: (§2)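 Cells treated with 25 µM compound, with CDDP 5 µM as control. Stained with JC-1 for 15 min at 37 °C in a CO2 incubator, washed twice in assay buffer and resuspended in PBS. Flow cytometry read red aggregate (FL2-H) versus green monomer (FL1-H) fluorescence. Live cells were also imaged by fluorescence microscopy.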

NCI-H460 [2] = assay: Induction of apoptosis in multidrug resistant human NCI-H460 cells assessed as late apoptotic/necrotic cells at 25 uM after 72 hrs by annexin-V/propidium iodide staining-based flow cytometric analysis (reference value: 1%); type: functional
NCI-H460 [3] = assay: Induction of apoptosis in human NCI-H460 cells assessed as early apoptotic cells at 25 uM after 72 hrs by annexin-V/propidium iodide staining-based flow cytometric analysis (reference value: 0.3%); type: functional
NCI-H460 [4] = assay: Cytotoxicity against human NCI-H460 cells after 72 hrs by MTT assay; type: functional, cell-based; conditions: NCI-H460, 72 h
Outline: (§3)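 Seeding in 96-well plates at 1000 (NCI-H460), 2000 (NCI-H460/R) or 4000 (HaCaT) cells/well, treated after 24 h for 72 h. MTT at 0.4 mg/mL final, 4 h at 37 °C. Formazan dissolved in DMSO, absorbance read at 540 nm. Inhibition % = (1 − A treated/A untreated)×100. IC30 and IC50 obtained by linear regression.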

HaCaT [5] = assay: Induction of apoptosis in human HaCaT cells assessed as early apoptotic cells at 25 uM after 72 hrs by annexin-V/propidium iodide staining-based flow cytometric analysis (reference value: 0.2%); type: cell-based
NCI-H460 [6] = assay: Induction of mitochondrial membrane potential depolarization in multidrug resistant human NCI-H460 cells at 25 uM after 15 mins by JC1-staining-based flow cytometric analysis; type: functional, cell-based; outline: as §2
HaCaT [7] = assay: Induction of apoptosis in human HaCaT cells assessed as dead cells at 25 uM after 72 hrs by annexin-V/propidium iodide staining-based flow cytometric analysis (reference value: 2.8%); type: cell-based
[8] = Selectivity ratio of IC30/IC50 for human HaCaT cells to IC30/IC50 for human NCI-H460 cells; type: ADME, cell-based; conditions: HaCaT cells versus NCI-H460 cells
Outline: (§4)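 Fold threshold of 1.5 used to call selectivity to cancer cells, resistance, or selectivity to MDR cells.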

NCI-H460 [9] = assay: Induction of superoxide anion generation in multidrug resistant human NCI-H460 cells at 25 uM after 72 hrs by DHE staining-based flow cytometric analysis relative to control; type: functional, cell-based
Outline: (§5)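 Seeded as for cell death (50,000 or 100,000 cells/well), treated 72 h at 25 µM, with CDDP 5 µM as control. Adherent cells trypsinized and loaded with 1 µM DHE for 30 min at 37 °C in the dark, then washed twice in PBS. Flow cytometry at ex 488/em 585 nm (FL2-H). Mean fluorescence intensity corrected for autofluorescence and compared with untreated control.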

Saccharomyces cerevisiae = assay: Antifungal activity against Saccharomyces cerevisiae ATCC 9763 by broth microdilution method; type: functional; outline: as §1
NCI-H460 [10] = assay: Induction of apoptosis in multidrug resistant human NCI-H460 cells assessed as early apoptotic cells at 25 uM after 72 hrs by annexin-V/propidium iodide staining-based flow cytometric analysis (reference value: 1.1%); type: functional
HaCaT [11] = assay: Induction of apoptosis in human HaCaT cells assessed as late apoptotic/necrotic cells at 25 uM after 72 hrs by annexin-V/propidium iodide staining-based flow cytometric analysis (reference value: 0.2%); type: cell-based
NCI-H460 [12] = assay: Induction of apoptosis in human NCI-H460 cells assessed as live cells at 25 uM after 72 hrs by annexin-V/propidium iodide staining-based flow cytometric analysis (reference value: 98.3%); type: functional
HaCaT [13] = assay: Induction of superoxide anion generation in human HaCaT cells at 25 uM after 72 hrs by DHE staining-based flow cytometric analysis relative to control; type: cell-based; outline: as §5
NCI-H460 [14] = assay: Induction of superoxide anion generation in human NCI-H460 cells at 25 uM after 72 hrs by DHE staining-based flow cytometric analysis relative to control; type: functional, cell-based; outline: as §5
NCI-H460 [15] = assay: Induction of apoptosis in human NCI-H460 cells assessed as late apoptotic/necrotic cells at 25 uM after 72 hrs by annexin-V/propidium iodide staining-based flow cytometric analysis (reference value: 0.2%); type: functional
NCI-H460 [16] = assay: Induction of apoptosis in multidrug resistant human NCI-H460 cells assessed as dead cells at 25 uM after 72 hrs by annexin-V/propidium iodide staining-based flow cytometric analysis (reference value: 1.5%); type: functional
Candida albicans = assay: Antifungal activity against Candida albicans ATCC 10231 by broth microdilution method; type: functional; outline: as §1
HaCaT [17] = assay: Induction of mitochondrial membrane potential depolarization in human HaCaT cells at 25 uM after 15 mins by JC1-staining-based flow cytometric analysis; type: cell-based; conditions: 0.25 h; outline: as §2
[18] = Selectivity ratio of IC30/IC50 for human HaCaT cells to IC30/IC50 for multidrug resistant human NCI-H460 cells; type: ADME, cell-based; conditions: HaCaT cells versus multidrug resistant NCI-H460 cells; outline: as §4
NCI-H460 [19] = assay: Cytotoxicity against multidrug resistant human NCI-H460 cells after 72 hrs by MTT assay; type: functional, cell-based; conditions: NCI-H460, 72 h; outline: as §3
NCI-H460 [20] = assay: Induction of apoptosis in multidrug resistant human NCI-H460 cells assessed as live cells at 25 uM after 72 hrs by annexin-V/propidium iodide staining-based flow cytometric analysis (reference value: 96.4%); type: functional
HaCaT [21] = assay: Cytotoxicity against human HaCaT cells after 72 hrs by MTT assay; type: cell-based; conditions: for IC50: Homo sapiens, HaCaT; for IC30: human, hacat; outline: as §3
NCI-H460 [22] = assay: Induction of apoptosis in human NCI-H460 cells assessed as dead cells at 25 uM after 72 hrs by annexin-V/propidium iodide staining-based flow cytometric analysis (reference value: 1.2%); type: functional
[23] = Induction of apoptosis in human HaCaT cells assessed as live cells at 25 uM after 72 hrs by annexin-V/propidium iodide staining-based flow cytometric analysis (reference value: 96.8%); type: cell-based; conditions: read-out: Activity
NCI-H460 [24] = assay: Selectivity ratio of IC30/IC50 for human NCI-H460 cells to IC30/IC50 for multidrug resistant human NCI-H460 cells; type: functional; outline: as §4

SMILES | Activity (NCI-H460 [1]) | Activity (NCI-H460 [2]) [%] | Activity (NCI-H460 [3]) [%] | IC30 (NCI-H460 [4]) [µM] | IC50 (NCI-H460 [4]) [µM] | Activity (HaCaT [5]) [%] | Activity (HaCaT [7]) [%] | Activity (NCI-H460 [9]) | Activity (NCI-H460 [10]) [%] | Activity (HaCaT [11]) [%] | Activity (NCI-H460 [12]) [%] | Activity (NCI-H460 [15]) [%] | Activity (NCI-H460 [16]) [%] | IC30 (NCI-H460 [19]) [µM] | IC50 (NCI-H460 [19]) [µM] | Activity (NCI-H460 [20]) [%] | IC50 (HaCaT [21]) [µM] | IC30 (HaCaT [21]) [µM] | Activity (NCI-H460 [22]) [%] | viability at 72 h, 25 µM [23] [%] | other results
CCCCCCCCNC1=CC(=O)C=C(C(C)(C)C)C1=O | Active | 2.1 | 0.2 | 5 | 20 | 0.6 | 19.8 | Active | 0.1 | 2.6 | 54.9 | 2.9 | 36.4 | 8 | 21 | 61.4 | 30 | 18 | 42 | 77 | MIC (Aspergillus brasiliensis): 2150 µM (≈ 626 µg/mL); Activity (NCI-H460 [6]): Active; selectivity ratio [8]: ≤ 1.5; MIC (Saccharomyces cerevisiae): 539 µM (≈ 157 µg/mL); Activity (HaCaT [13]): Non-toxic; Activity (NCI-H460 [14]): inactive; MIC (Candida albicans): 67 µM (≈ 19.5 µg/mL); Activity (HaCaT [17]): Non-toxic; selectivity ratio [18]: ≤ 1.5
CCCCCCCCNC1=CC(=O)C=C(C[C@]2(C)[C@@H](C)CC[C@]3(C)C(C)=CCC[C@@H]23)C1=O |  | 0.1 | 0.1 | 21 | 38 | 0.3 | 13.8 | Active | 0 | 0.6 | 95.7 | 0.3 | 7.3 | 13 | 35 | 92.6 | 17 | 13 | 3.9 | 85.3 | Activity (HaCaT [13]): Toxic; Activity (NCI-H460 [14]): inactive
CC(C)(C)C1=CC(=O)C=CC1=O | inactive | 1.2 | 0.5 | > 100 | > 100 | 1.9 | 7.5 |  | 0.5 | 3.8 | 95.2 | 0.5 | 3.1 | 31 | 72 | 95.2 | 95 | 41 | 3.8 | 86.8 | Activity (NCI-H460 [6]): inactive; Activity (HaCaT [17]): Non-toxic
CC1=CCC[C@H]2[C@](C)(CC3=CC(=O)C(NCCc4ccccc4)=CC3=O)[C@@H](C)CC[C@]12C |  | 0.6 | 0.3 | 75 | > 100 | 0.3 | 9.2 | inactive | 0.4 | 1 | 92 | 0.5 | 4.1 | 10 | 91 | 94.9 | > 100 | 76 | 7.2 | 89.5 | selectivity ratio [8]: ≤ 1.5; selectivity ratio (NCI-H460 [24]): <=1.5; selectivity ratio [18]: ≤ 1.5
